From ChEMBL document CHEMBL1147173, “Design, synthesis, inhibitory activity, and SAR studies of pyrrolidine derivatives as neuraminidase inhibitors” (Bioorg Med Chem, 2007)
Where a SMILES comes first, the peptide text is derived from it. [ ]: non-standard residue; d: D form. The star is where a group is joined. Hyp = O=C(O)[C@@H]1C[C@@H](O)CN1; Boc = CC(C)(C)OC(=O)*; NHOH = ON*

Target: Neuraminidase (Influenza A virus, UniProt B4URF0)
Experiment: Inhibition of Influenza A virus type A H3N2 neuraminidase
Method in brief: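 NA was taken from influenza A virus strains Yuefang 72-243 A and Jifang 90-15 A and prepared by the Laver method. The enzyme in 33 mmol/L MES (pH 3.5) was mixed with 4 mmol/L CaCl₂ and 20 µmol/L MUNANA (added solutions) and incubated for 10 min at 37 °C. The reaction was stopped with 14 mmol/L NaOH in 83% ethanol. Fluorescence was read at 360/450 nm with substrate blanks subtracted. IC50 came from percent inhibition versus concentration, with each point run in duplicate.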

Neuraminidase, sequence (B4URF0 whole entry): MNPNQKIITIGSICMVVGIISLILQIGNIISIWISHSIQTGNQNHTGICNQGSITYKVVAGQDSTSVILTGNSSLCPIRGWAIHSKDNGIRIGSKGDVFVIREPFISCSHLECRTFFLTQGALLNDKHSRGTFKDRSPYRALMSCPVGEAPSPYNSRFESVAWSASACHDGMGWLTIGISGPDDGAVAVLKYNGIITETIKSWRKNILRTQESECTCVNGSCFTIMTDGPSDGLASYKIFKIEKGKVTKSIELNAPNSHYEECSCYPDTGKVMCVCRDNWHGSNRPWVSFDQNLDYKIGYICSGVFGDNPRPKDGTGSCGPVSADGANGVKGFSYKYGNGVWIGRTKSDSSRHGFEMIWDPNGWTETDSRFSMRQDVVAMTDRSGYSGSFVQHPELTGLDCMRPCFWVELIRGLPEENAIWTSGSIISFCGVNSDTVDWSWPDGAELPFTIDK

Q: How did the IC50 (read-out: IC50) turn out when `COC(=O)[C@@H]1C[C@@H](O)CN1C(=O)[C@H](C)NC(=O)OC(C)(C)C` (Boc-Ala-[Hyp]-OMe) was run?
A: 90.8 µM

Q: What about the IC50 (read-out: Log IC50 (converted)) of the same molecule?
A: 288 µM

Q: `CC[C@H](C)[C@H](NC(=O)OC(C)(C)C)C(=O)N1C[C@@H](N)C[C@H]1C(=O)NO` was tested. Which IC50 (read-out: IC50) did it give?
A: 2.1 µM

Q: And the IC50 (read-out: Log IC50 (converted))?
A: 5.89 µM

Q: For `CC(C)C[C@H](NC(=O)OC(C)(C)C)C(=O)N1C[C@@H](N)C[C@H]1C(=O)NO`, which IC50 (read-out: IC50) is on record?
A: 6.13 µM

Q: And the IC50 (read-out: Log IC50 (converted))?
A: 17.4 µM

Q: How did the IC50 (read-out: IC50) turn out when `N[C@H]1C[C@@H](C(=O)O)N(C(=O)Cc2ccccc2Nc2c(Cl)cccc2Cl)C1` was run?
A: 16.2 µM

Q: What about the IC50 (read-out: Log IC50 (converted)) of the same molecule?
A: 39.8 µM

Q: For `COC(=O)[C@@H]1C[C@H](N)CN1C(=O)[C@H](C)NC(=O)OC(C)(C)C`, which IC50 (read-out: IC50) is on record?
A: 83.7 µM

Q: What about the IC50 (read-out: Log IC50 (converted)) of the same molecule?
A: 269 µM

Q: How did the IC50 (read-out: IC50) turn out when `CC(C)(C)OC(=O)N[C@@H](Cc1ccccc1)C(=O)N1C[C@H](O)C[C@H]1C(=O)O` (Boc-Phe-[Hyp]-OH) was run?
A: 2.85 µM

Q: And the IC50 (read-out: Log IC50 (converted))?
A: 7.59 µM

Q: For `CC(C)[C@H](NC(=O)OC(C)(C)C)C(=O)N1C[C@@H](N)C[C@H]1C(=O)O`, which IC50 (read-out: IC50) is on record?
A: 4.29 µM

Q: And the IC50 (read-out: Log IC50 (converted))?
A: 13.2 µM

Q: Which IC50 (read-out: IC50) does the source give for `CC[C@H](C)[C@H](NC(=O)OC(C)(C)C)C(=O)N1C[C@@H](N)C[C@H]1C(=O)O` here?
A: 2.71 µM

Q: What about the IC50 (read-out: Log IC50 (converted)) of the same molecule?
A: 7.94 µM

Q: Which IC50 (read-out: IC50) does the source give for `C[C@H](NC(=O)OC(C)(C)C)C(=O)N1C[C@@H](N)C[C@H]1C(=O)NO` here?
A: 12.6 µM

Q: And the IC50 (read-out: Log IC50 (converted))?
A: 40.7 µM

Q: For `N[C@H]1C[C@@H](C(=O)NO)N(C(=O)Cc2ccccc2Nc2c(Cl)cccc2Cl)C1`, which IC50 (read-out: IC50) is on record?
A: 3.57 µM

Q: And the IC50 (read-out: Log IC50 (converted))?
A: 8.51 µM

Q: What does the source list for `COC(=O)[C@@H]1C[C@@H](N)CN1C(=O)[C@@H](N)CC(C)C`?
A: IC50 (read-out: IC50): 48 µM; IC50 (read-out: Log IC50 (converted)): 191 µM

Q: How did the IC50 (read-out: IC50) turn out when `CC(C)(C)OC(=O)N[C@@H](Cc1ccccc1)C(=O)N1C[C@@H](N)C[C@H]1C(=O)NO` was run?
A: 4.17 µM

Q: What about the IC50 (read-out: Log IC50 (converted)) of the same molecule?
A: 10.7 µM

Q: Which IC50 (read-out: IC50) does the source give for `O=C(NO)[C@@H]1C[C@@H](O)CN1C(=O)Cc1ccccc1Nc1c(Cl)cccc1Cl` here?
A: 8.54 µM

Q: And the IC50 (read-out: Log IC50 (converted))?
A: 20 µM

Q: For `C[C@H](NC(=O)OC(C)(C)C)C(=O)N1C[C@@H](N)C[C@H]1C(=O)O`, which IC50 (read-out: IC50) is on record?
A: 15.8 µM

Q: What about the IC50 (read-out: Log IC50 (converted)) of the same molecule?
A: 53.7 µM

Q: How did the IC50 (read-out: IC50) turn out when `CC(=O)N1C[C@H](O)C[C@@H]1C(=O)O` was run?
A: 48.7 µM

Q: And the IC50 (read-out: Log IC50 (converted))?
A: 282 µM

Q: With `CC(C)C[C@H](NC(=O)OC(C)(C)C)C(=O)N1C[C@H](O)C[C@H]1C(=O)NO` (Boc-Leu-[Hyp]-{NHOH}) as the molecule, how does the IC50 (read-out: IC50) read?
A: 3.87 µM

Q: And the IC50 (read-out: Log IC50 (converted))?
A: 11 µM

Q: With `CC(C)C[C@H](NC(=O)OC(C)(C)C)C(=O)N1C[C@H](O)C[C@H]1C(=O)O` (Boc-Leu-[Hyp]-OH) as the molecule, how does the IC50 (read-out: IC50) read?
A: 11.5 µM

Q: And the IC50 (read-out: Log IC50 (converted))?
A: 33.9 µM

Q: For `CC(C)(C)OC(=O)N[C@@H](Cc1ccccc1)C(=O)N1C[C@@H](N)C[C@H]1C(=O)O`, which IC50 (read-out: IC50) is on record?
A: 2.4 µM

Q: What about the IC50 (read-out: Log IC50 (converted)) of the same molecule?
A: 6.46 µM

Q: With `O=C(O)[C@@H]1C[C@@H](O)CN1C(=O)Cc1ccccc1Nc1c(Cl)cccc1Cl` as the molecule, how does the IC50 (read-out: IC50) read?
A: 19.8 µM

Q: And the IC50 (read-out: Log IC50 (converted))?
A: 49 µM

Q: `CC(C)[C@H](NC(=O)OC(C)(C)C)C(=O)N1C[C@H](O)C[C@H]1C(=O)NO` (Boc-Val-[Hyp]-{NHOH}) was tested. Which IC50 (read-out: IC50) did it give?
A: 6.09 µM

Q: And the IC50 (read-out: Log IC50 (converted))?
A: 17.8 µM

Q: `CC[C@H](C)[C@H](NC(=O)OC(C)(C)C)C(=O)N1C[C@H](O)C[C@H]1C(=O)NO` (Boc-Ile-[Hyp]-{NHOH}) was tested. Which IC50 (read-out: IC50) did it give?
A: 2.15 µM

Q: What about the IC50 (read-out: Log IC50 (converted)) of the same molecule?
A: 6.03 µM

Q: `CC(C)(C)OC(=O)N[C@@H](Cc1ccccc1)C(=O)N1C[C@H](O)C[C@H]1C(=O)NO` (Boc-Phe-[Hyp]-{NHOH}) was tested. Which IC50 (read-out: IC50) did it give?
A: 4.27 µM

Q: And the IC50 (read-out: Log IC50 (converted))?
A: 11 µM

Q: Which IC50 (read-out: IC50) does the source give for `CC(C)[C@H](NC(=O)OC(C)(C)C)C(=O)N1C[C@H](O)C[C@H]1C(=O)O` (Boc-Val-[Hyp]-OH) here?
A: 4.63 µM

Q: And the IC50 (read-out: Log IC50 (converted))?
A: 14.1 µM

Q: For `CSCC[C@H](NC(=O)OC(C)(C)C)C(=O)N1C[C@@H](N)C[C@H]1C(=O)O`, which IC50 (read-out: IC50) is on record?
A: 1.56 µM

Q: And the IC50 (read-out: Log IC50 (converted))?
A: 4.37 µM
